Reference: ChEMBL document CHEMBL1944580, “Synthesis of novel sulfonamide-1,2,4-triazoles, 1,3,4-thiadiazoles and 1,3,4-oxadiazoles, as potential antibacterial and antifungal agents. Biological evaluation and conformational analysis studies” (2012)
In brackets after ≈: the same amount, converted by molar mass.

These compounds were tested on Staphylococcus aureus (assay: Antibacterial activity against Staphylococcus aureus ATCC 6538 after 24 hrs by micro dilution method). Settings: ATCC 6538, 24 h.
Assay type: functional
Outline: (§1)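 Microdilution MIC in 96-well plates. Bacterial suspensions adjusted in sterile saline to 1.0 × 10^5 CFU/ml, giving 1.0 × 10^4 cfu per well in LB broth. Compounds tested at up to 1 mg/ml. Plates incubated 24 h. MIC taken as the lowest concentration with no visible growth under a binocular microscope. OD at 655 nm was also read against a blank and the positive control. Streptomycin and ampicillin were the positive controls.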

Compound | MIC
CCn1c(Cc2cc(OC)c(OC)cc2S(=O)(=O)N(C)C)n[nH]c1=S | 260 µM (≈ 100 µg/mL)

The compounds below were run on Enterobacter cloacae (assay: Antibacterial activity against Enterobacter cloacae human isolate after 24 hrs by micro dilution method). Settings: not given.
Assay type: functional
Outline: as §1

Compound | MIC
CCn1c(Cc2cc(OC)c(OC)cc2S(=O)(=O)N(C)C)n[nH]c1=S | 260 µM (≈ 100 µg/mL)

Each compound was assayed on Aspergillus niger (assay: Antifungal activity against Aspergillus niger ATCC 6275 after 72 hrs by serial dilution method). Settings: ATCC 6275, 72 h.
Assay type: functional
Outline: (§2)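 Modified microdilution MIC. Spores were washed from malt agar cultures with sterile 0.85% saline containing 0.1% Tween 80 and adjusted to about 1.0 × 10^5 per 100 µl well in malt broth. Compounds were dissolved in DMSO (1 mg/ml). Plates incubated 72 h at 28 °C. MIC is the lowest concentration with no visible growth under a binocular microscope. Bifonazole and ketoconazole were the references.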

Compound | MIC
CCn1c(Cc2cc(OC)c(OC)cc2S(=O)(=O)N(C)C)n[nH]c1=S | 70 µM (≈ 27.1 µg/mL)

Each compound was assayed on Aspergillus versicolor (assay: Antifungal activity against Aspergillus versicolor ATCC 11730 after 72 hrs by serial dilution method). Settings: ATCC 11730, 72 h.
Assay type: functional
Outline: as §2

Compound | MIC
CCn1c(Cc2cc(OC)c(OC)cc2S(=O)(=O)N(C)C)n[nH]c1=S | 130 µM (≈ 50.2 µg/mL)

What follows are compounds tested on Escherichia coli (assay: Antibacterial activity against Escherichia coli ATCC 35210 treated for 24 hrs followed by sub-cultivated for 72 hrs by micro dilution method). Settings: not given.
Assay type: functional
Outline: (§3)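 2 µl from each well was serially subcultured into 100 µl fresh broth per well and incubated a further 72 h. MBC is the lowest concentration with no visible growth, taken as 99.5% killing of the original inoculum. Streptomycin and ampicillin were the positive controls.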

Compound | MBC
CCn1c(Cc2cc(OC)c(OC)cc2S(=O)(=O)N(C)C)n[nH]c1=S | 520 µM (≈ 201 µg/mL)

These compounds were tested on Trichoderma viride (assay: Antifungal activity against Trichoderma viride IAM 5061 treated for 72 hrs followed by sub-cultivated for 5 days by serial dilution method). Settings: not given.
Assay type: functional
Outline: (§4)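 MFC obtained after the 72 h, 28 °C malt-broth microdilution (spore inoculum about 1.0 × 10^5 per well, compounds from 1 mg/ml DMSO). 2 µl was serially subcultured into 100 µl broth per well and incubated a further 5 days at 28 °C. MFC is the lowest concentration with no visible growth, taken as 99.5% killing of the original inoculum.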

Compound | MFC
CCn1c(Cc2cc(OC)c(OC)cc2S(=O)(=O)N(C)C)n[nH]c1=S | 130 µM (≈ 50.2 µg/mL)

These compounds were tested on Micrococcus flavus (assay: Antibacterial activity against Micrococcus flavus ATCC 10240 treated for 24 hrs followed by sub-cultivated for 72 hrs by micro dilution method). Settings: not given.
Assay type: functional
Outline: as §3

Compound | MBC
CCn1c(Cc2cc(OC)c(OC)cc2S(=O)(=O)N(C)C)n[nH]c1=S | 520 µM (≈ 201 µg/mL)

The compounds below were run on Salmonella typhimurium (assay: Antibacterial activity against Salmonella Typhimurium ATCC 13311 after 24 hrs by micro dilution method). Settings: Salmonella enterica, ATCC 13311, 24 h.
Assay type: functional, Salmonella enterica subsp. enterica serovar Typhimurium
Outline: as §1

Compound | MIC
CCn1c(Cc2cc(OC)c(OC)cc2S(=O)(=O)N(C)C)n[nH]c1=S | 260 µM (≈ 100 µg/mL)

What follows are compounds tested on Aspergillus fumigatus (assay: Antifungal activity against Aspergillus fumigatus human isolate treated for 72 hrs followed by sub-cultivated for 5 days by serial dilution method). Settings: not given.
Assay type: functional
Outline: as §4

Compound | MFC
CCn1c(Cc2cc(OC)c(OC)cc2S(=O)(=O)N(C)C)n[nH]c1=S | 260 µM (≈ 100 µg/mL)

Each compound was assayed on Aspergillus versicolor (assay: Antifungal activity against Aspergillus versicolor ATCC 11730 treated for 72 hrs followed by sub-cultivated for 5 days by serial dilution method). Settings: not given.
Assay type: functional
Outline: as §4

Compound | MFC
CCn1c(Cc2cc(OC)c(OC)cc2S(=O)(=O)N(C)C)n[nH]c1=S | 260 µM (≈ 100 µg/mL)

Each compound was assayed on Pseudomonas aeruginosa (assay: Antibacterial activity against Pseudomonas aeruginosa ATCC 27853 after 24 hrs by micro dilution method). Settings: ATCC 27853, 24 h.
Assay type: functional
Outline: as §1

Compound | MIC
CCn1c(Cc2cc(OC)c(OC)cc2S(=O)(=O)N(C)C)n[nH]c1=S | 260 µM (≈ 100 µg/mL)

What follows are compounds tested on Micrococcus flavus (assay: Antibacterial activity against Micrococcus flavus ATCC 10240 after 24 hrs by micro dilution method). Settings: ATCC 10240, 24 h.
Assay type: functional
Outline: as §1

Compound | MIC
CCn1c(Cc2cc(OC)c(OC)cc2S(=O)(=O)N(C)C)n[nH]c1=S | 260 µM (≈ 100 µg/mL)

Each compound was assayed on Listeria monocytogenes (assay: Antibacterial activity against Listeria monocytogenes NCTC 7973 treated for 24 hrs followed by sub-cultivated for 72 hrs by micro dilution method). Settings: not given.
Assay type: functional
Outline: as §3

Compound | MBC
CCn1c(Cc2cc(OC)c(OC)cc2S(=O)(=O)N(C)C)n[nH]c1=S | 520 µM (≈ 201 µg/mL)

The compounds below were run on Talaromyces funiculosus (assay: Antifungal activity against Penicillium funiculosum ATCC 36839 after 72 hrs by serial dilution method). Settings: ATCC 36839, 72 h.
Assay type: functional
Outline: as §2

Compound | MIC
CCn1c(Cc2cc(OC)c(OC)cc2S(=O)(=O)N(C)C)n[nH]c1=S | 130 µM (≈ 50.2 µg/mL)

What follows are compounds tested on Listeria monocytogenes (assay: Antibacterial activity against Listeria monocytogenes NCTC 7973 after 24 hrs by micro dilution method). Settings: NCTC 7973, 24 h.
Assay type: functional
Outline: as §1

Compound | MIC
CCn1c(Cc2cc(OC)c(OC)cc2S(=O)(=O)N(C)C)n[nH]c1=S | 260 µM (≈ 100 µg/mL)

These compounds were tested on Trichoderma viride (assay: Antifungal activity against Trichoderma viride IAM 5061 after 72 hrs by serial dilution method). Settings: IAM 5061, 72 h.
Assay type: functional
Outline: as §2

Compound | MIC
CCn1c(Cc2cc(OC)c(OC)cc2S(=O)(=O)N(C)C)n[nH]c1=S | 70 µM (≈ 27.1 µg/mL)

These compounds were tested on Bacillus cereus (assay: Antibacterial activity against Bacillus cereus clinical isolate treated for 24 hrs followed by sub-cultivated for 72 hrs by micro dilution method). Settings: not given.
Assay type: functional
Outline: as §3

Compound | MBC
CCn1c(Cc2cc(OC)c(OC)cc2S(=O)(=O)N(C)C)n[nH]c1=S | 520 µM (≈ 201 µg/mL)

Each compound was assayed on Fulvia fulva (assay: Antifungal activity against Fulvia fulva treated for 72 hrs followed by sub-cultivated for 5 days by serial dilution method). Settings: not given.
Assay type: functional
Outline: as §4

Compound | MFC
CCn1c(Cc2cc(OC)c(OC)cc2S(=O)(=O)N(C)C)n[nH]c1=S | 70 µM (≈ 27.1 µg/mL)

Each compound was assayed on Aspergillus flavus (assay: Antifungal activity against Aspergillus flavus ATCC 9643 treated for 72 hrs followed by sub-cultivated for 5 days by serial dilution method). Settings: not given.
Assay type: functional
Outline: as §4

Compound | MFC
CCn1c(Cc2cc(OC)c(OC)cc2S(=O)(=O)N(C)C)n[nH]c1=S | 260 µM (≈ 100 µg/mL)

These compounds were tested on Aspergillus niger (assay: Antifungal activity against Aspergillus niger ATCC 6275 treated for 72 hrs followed by sub-cultivated for 5 days by serial dilution method). Settings: not given.
Assay type: functional
Outline: as §4

Compound | MFC
CCn1c(Cc2cc(OC)c(OC)cc2S(=O)(=O)N(C)C)n[nH]c1=S | 130 µM (≈ 50.2 µg/mL)

The compounds below were run on Enterobacter cloacae (assay: Antibacterial activity against Enterobacter cloacae human isolate treated for 24 hrs followed by sub-cultivated for 72 hrs by micro dilution method). Settings: not given.
Assay type: functional
Outline: as §3

Compound | MBC
CCn1c(Cc2cc(OC)c(OC)cc2S(=O)(=O)N(C)C)n[nH]c1=S | 520 µM (≈ 201 µg/mL)

These compounds were tested on Penicillium ochrochloron (assay: Antifungal activity against Penicillium ochrochloron ATCC 9112 after 72 hrs by serial dilution method). Settings: ATCC 9112, 72 h.
Assay type: functional
Outline: as §2

Compound | MIC
CCn1c(Cc2cc(OC)c(OC)cc2S(=O)(=O)N(C)C)n[nH]c1=S | 130 µM (≈ 50.2 µg/mL)

Each compound was assayed on Aspergillus fumigatus (assay: Antifungal activity against Aspergillus fumigatus human isolate after 72 hrs by serial dilution method). Settings: not given.
Assay type: functional
Outline: as §2

Compound | MIC
CCn1c(Cc2cc(OC)c(OC)cc2S(=O)(=O)N(C)C)n[nH]c1=S | 130 µM (≈ 50.2 µg/mL)

These compounds were tested on Salmonella typhimurium (assay: Antibacterial activity against Salmonella Typhimurium ATCC 13311 treated for 24 hrs followed by sub-cultivated for 72 hrs by micro dilution method). Settings: Salmonella enterica.
Assay type: functional, Salmonella enterica subsp. enterica serovar Typhimurium
Outline: as §3

Compound | MBC
CCn1c(Cc2cc(OC)c(OC)cc2S(=O)(=O)N(C)C)n[nH]c1=S | 260 µM (≈ 100 µg/mL)

Each compound was assayed on Penicillium ochrochloron (assay: Antifungal activity against Penicillium ochrochloron ATCC 9112 treated for 72 hrs followed by sub-cultivated for 5 days by serial dilution method). Settings: not given.
Assay type: functional
Outline: as §4

Compound | MFC
CCn1c(Cc2cc(OC)c(OC)cc2S(=O)(=O)N(C)C)n[nH]c1=S | 260 µM (≈ 100 µg/mL)

The compounds below were run on Fulvia fulva (assay: Antifungal activity against Fulvia fulva after 72 hrs by serial dilution method). Settings: not given.
Assay type: functional
Outline: as §2

Compound | MIC
CCn1c(Cc2cc(OC)c(OC)cc2S(=O)(=O)N(C)C)n[nH]c1=S | 70 µM (≈ 27.1 µg/mL)

Each compound was assayed on Talaromyces funiculosus (assay: Antifungal activity against Penicillium funiculosum ATCC 36839 treated for 72 hrs followed by sub-cultivated for 5 days by serial dilution method). Settings: not given.
Assay type: functional
Outline: as §4

Compound | MFC
CCn1c(Cc2cc(OC)c(OC)cc2S(=O)(=O)N(C)C)n[nH]c1=S | 260 µM (≈ 100 µg/mL)

Each compound was assayed on Staphylococcus aureus (assay: Antibacterial activity against Staphylococcus aureus ATCC 6538 treated for 24 hrs followed by sub-cultivated for 72 hrs by micro dilution method). Settings: not given.
Assay type: functional
Outline: as §3

Compound | MBC
CCn1c(Cc2cc(OC)c(OC)cc2S(=O)(=O)N(C)C)n[nH]c1=S | 520 µM (≈ 201 µg/mL)

What follows are compounds tested on Bacillus cereus (assay: Antibacterial activity against Bacillus cereus clinical isolate after 24 hrs by micro dilution method). Settings: not given.
Assay type: functional
Outline: as §1

Compound | MIC
CCn1c(Cc2cc(OC)c(OC)cc2S(=O)(=O)N(C)C)n[nH]c1=S | 520 µM (≈ 201 µg/mL)

The compounds below were run on Pseudomonas aeruginosa (assay: Antibacterial activity against Pseudomonas aeruginosa ATCC 27853 treated for 24 hrs followed by sub-cultivated for 72 hrs by micro dilution method). Settings: not given.
Assay type: functional
Outline: as §3

Compound | MBC
CCn1c(Cc2cc(OC)c(OC)cc2S(=O)(=O)N(C)C)n[nH]c1=S | 260 µM (≈ 100 µg/mL)

Each compound was assayed on Escherichia coli (assay: Antibacterial activity against Escherichia coli ATCC 35210 after 24 hrs by micro dilution method). Settings: ATCC 35210, 24 h.
Assay type: functional
Outline: as §1

Compound | MIC
CCn1c(Cc2cc(OC)c(OC)cc2S(=O)(=O)N(C)C)n[nH]c1=S | 260 µM (≈ 100 µg/mL)

What follows are compounds tested on Aspergillus flavus (assay: Antifungal activity against Aspergillus flavus ATCC 9643 after 72 hrs by serial dilution method). Settings: ATCC 9643, 72 h.
Assay type: functional
Outline: as §2

Compound | MIC
CCn1c(Cc2cc(OC)c(OC)cc2S(=O)(=O)N(C)C)n[nH]c1=S | 70 µM (≈ 27.1 µg/mL)
